Source: ChEMBL document CHEMBL4196059, “Design, synthesis, and biological evaluation of stable β6.3-Helices: Discovery of non-hemolytic antibacterial peptides” (Eur J Med Chem, 2018)
pKd: −log10 of the molar value. ≈ marks a conversion by molar mass, not a printed value. Calls of active or inactive are those of the source. No cut-off for these calls is given here. Residues, ends and D or L forms follow the SMILES beside them.

How the values were obtained:
Pseudomonas aeruginosa = test: Growth inhibition of Pseudomonas aeruginosa ATCC 27853 at 32 ug/ml after 18 hrs; format: functional; settings: ATCC 27853, 18 h, read-out: GI
Summary of the method: (§1)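 Mid-log cultures were prepared as above and seeded at 5×10^5 CFU/mL with compound at a final 32 μg/mL, then held static at 37 °C for 18 h. Growth was read as OD600. Percent inhibition was calculated against media-only and bacteria-only controls on the same plate.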

Escherichia coli [1] = test: Growth inhibition of Escherichia coli ATCC 25922 at 32 ug/ml after 18 hrs; format: functional; settings: ATCC 25922, 18 h, read-out: GI; summary of the method: as §1
Candida albicans = test: Growth inhibition of Candida albicans ATCC 90028 at 32 ug/ml after 24 hrs by OD530 light-scattering microspectrophotometric method; settings: ATCC 90028, 24 h, read-out: GI
[2] = Hemolytic activity against human RBC at 50 uM after 1 hr by Drabkin's assay relative to control; format: ADME, cell-based, Erythrocyte; settings: human red blood cells (erythrocytes), read-out: Activity
Cryptococcus neoformans = test: Growth inhibition of Cryptococcus neoformans H99 ATCC 208821 at 32 ug/ml after 24 hrs by resazurin dye-based microspectrophotometric assay; format: functional; settings: var. grubii H99 ATCC 208821, 24 h, read-out: GI
Summary of the method: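 Yeasts were grown 3 days on YPD agar at 30 °C, suspended from five colonies and diluted in YNB broth to a final 2.5×10^3 CFU/mL. Compound at a final 32 μg/mL; incubated 24 h at 35 °C without shaking. C. albicans was read at OD530. C. neoformans was read as OD600–570 after resazurin (0.001% final) and a further 2 h at 35 °C. Fluconazole was the standard.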

[3] = Hemolytic activity against human RBC at 0.39 uM after 1 hr by Drabkin's assay relative to control; format: ADME, cell-based, Erythrocyte; settings: human red blood cells (erythrocytes), read-out: Activity
[4] = Hemolytic activity against human RBC at 3.125 uM after 1 hr by Drabkin's assay relative to control; format: ADME, cell-based, Erythrocyte; settings: human red blood cells (erythrocytes), read-out: Activity
[5] = Hemolytic activity against human RBC at 0.78 uM after 1 hr by Drabkin's assay relative to control; format: ADME, cell-based, Erythrocyte; settings: human red blood cells (erythrocytes), read-out: Activity
Klebsiella pneumoniae [6] = test: Growth inhibition of multidrug-resistant Klebsiella pneumoniae ATCC 700603 at 32 ug/ml after 18 hrs; format: functional; settings: ATCC 700603, 18 h, read-out: GI
Summary of the method: (§2)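 Mid-log cultures in cation-adjusted Mueller Hinton broth were added at 5×10^5 CFU/mL to wells at a final compound concentration of 32 μg/mL. Plates stood at 37 °C for 18 h. Growth was read by OD600, and % inhibition was computed against media-only and untreated-bacteria controls.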

[7] = Hemolytic activity against human RBC at 1.56 uM after 1 hr by Drabkin's assay relative to control; format: ADME, cell-based, Erythrocyte; settings: human red blood cells (erythrocytes), read-out: Activity
[8] = Hemolytic activity against human RBC at 6.25 uM after 1 hr by Drabkin's assay relative to control; format: ADME, cell-based, Erythrocyte; settings: human red blood cells (erythrocytes), read-out: Activity
Acinetobacter baumannii [9] = test: Growth inhibition of Acinetobacter baumannii ATCC 19606 at 32 ug/ml after 18 hrs; format: functional; settings: ATCC 19606 = CIP 70.34 = JCM 6841, 18 h, read-out: GI; summary of the method: as §1
Erythrocyte = test: Hemolytic activity against human RBC after 1 hr by Drabkin's assay; format: ADME, cell-based
Staphylococcus aureus [10] = test: Growth inhibition of methicillin-resistant Staphylococcus aureus ATCC 43300 at 32 ug/ml after 18 hrs; format: functional; settings: ATCC 43300, 18 h, read-out: GI; summary of the method: as §2
[11] = Hemolytic activity against human RBC at 25 uM after 1 hr by Drabkin's assay relative to control; format: ADME, cell-based, Erythrocyte; settings: human red blood cells (erythrocytes), read-out: Activity
[12] = Induction of pore formation in DOPC vesicles at 20 uM after 3 hrs by carboxyfluorescein dye leakage assay; settings: in the assay text read “after 3 mins” for “after 3 hrs”
Summary of the method: (§3)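 POPC or DOPC liposomes were hydrated in 10 mM HEPES, 100 mM KCl, pH 7.4, containing 50 mM carboxyfluorescein. Size was checked by dynamic light scattering, and vesicles were used at 2.2×10^10 per mL. Peptide at 20 μM was equilibrated with vesicles for 3 min, and dye leakage was measured.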

Lipid bilayer [13] = test: Binding affinity to POPC vesicles by surface plasmon resonance spectroscopy
Summary of the method: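 SPR on a dextran chip carrying immobilized POPC liposomes, with running buffer of 10 mM HEPES and 100 mM KCl at pH 7.4. Peptides in PBS were flowed at 25 μL/min at 10–1000 μM, with reference-subtracted response units. KD and Rmax were fitted from maximum response versus concentration. Regeneration used 20 mM CHAPS followed by fresh liposomes.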

[14] = Hemolytic activity against human RBC at 12.5 uM after 1 hr by Drabkin's assay relative to control; format: ADME, cell-based, Erythrocyte; settings: human red blood cells (erythrocytes), read-out: Activity
Escherichia coli [15] = test: Antibacterial activity against Escherichia coli ATCC 25922 after 18 hrs by non-binding surface 96-well plate-based method; format: functional; settings: ATCC 25922, 18 h
Summary of the method: (§4)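 Cultured in cation-adjusted Mueller Hinton broth at 37 °C for 12 h, diluted 40-fold and grown 1.5–3 h to mid-log. Seeded at 5×10^5 CFU/mL over a 12-point dose response in non-binding surface and polystyrene 96-well plates, duplicates (n=2). Incubated static at 37 °C for 18 h. MIC read from OD600 light scattering; colistin and vancomycin as standards.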

Acinetobacter baumannii [16] = test: Antibacterial activity against Acinetobacter baumannii ATCC 19606 after 18 hrs by non-binding surface 96-well plate-based method; format: functional; settings: ATCC 19606 = CIP 70.34 = JCM 6841, 18 h
Summary of the method: (§5)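 Strains grown in cation-adjusted Mueller Hinton broth at 37 °C for 12 h, diluted 40-fold and regrown 1.5–3 h to mid-log. Inoculum was 5×10^5 CFU/mL in 12-point dose response, in non-binding surface or polystyrene plates, in duplicate. Plates stood at 37 °C for 18 h. MIC was read by OD600.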

Klebsiella pneumoniae [17] = test: Antibacterial activity against multidrug-resistant Klebsiella pneumoniae ATCC 700603 after 18 hrs by non-binding surface 96-well plate-based method; format: functional; settings: ATCC 700603, 18 h; summary of the method: as §5
Klebsiella pneumoniae [18] = test: Antibacterial activity against multidrug-resistant Klebsiella pneumoniae ATCC 700603 after 18 hrs by polystyrene 96-well plate-based method; format: functional; settings: ATCC 700603, 18 h; summary of the method: as §5
Escherichia coli [19] = test: Antibacterial activity against Escherichia coli ATCC 25922 after 18 hrs by polystyrene 96-well plate-based method; format: functional; settings: ATCC 25922, 18 h; summary of the method: as §5
Acinetobacter baumannii [20] = test: Antibacterial activity against Acinetobacter baumannii ATCC 19606 after 18 hrs by polystyrene 96-well plate-based method; format: functional; settings: ATCC 19606 = CIP 70.34 = JCM 6841, 18 h; summary of the method: as §4
Staphylococcus aureus [21] = test: Antibacterial activity against methicillin-resistant Staphylococcus aureus ATCC 43300 after 18 hrs by non-binding surface 96-well plate-based method; format: functional; settings: ATCC 43300, 18 h; summary of the method: as §5
Lipid bilayer [22] = test: Induction of pore formation in POPC vesicles at 20 uM after 3 hrs by carboxyfluorescein dye leakage assay; settings: in the assay text read “after 3 mins” for “after 3 hrs”; summary of the method: as §3
[23] = Hemolytic activity against human RBC; format: ADME, cell-based, Erythrocyte; settings: human red blood cells (erythrocytes)
Staphylococcus aureus [24] = test: Antibacterial activity against methicillin-resistant Staphylococcus aureus ATCC 43300 after 18 hrs by polystyrene 96-well plate-based method; format: functional; settings: ATCC 43300, 18 h; summary of the method: as §5

Structure (SMILES) | inhibition of growth at 32 µg/mL (Pseudomonas aeruginosa) [%] | inhibition of growth at 32 µg/mL (Escherichia coli [1]) [%] | inhibition of growth at 32 µg/mL (Candida albicans) [%] | hemolysis at 1 h, 50 µM [2] [%] | inhibition of growth at 32 µg/mL (Cryptococcus neoformans) [%] | hemolysis at 1 h, 0.39 µM [3] [%] | hemolysis at 1 h, 3.125 µM [4] [%] | hemolysis at 1 h, 0.78 µM [5] [%] | inhibition of growth at 32 µg/mL (Klebsiella pneumoniae [6]) [%] | hemolysis at 1 h, 1.56 µM [7] [%] | hemolysis at 1 h, 6.25 µM [8] [%] | inhibition of growth at 32 µg/mL (Acinetobacter baumannii [9]) [%] | Activity (Erythrocyte) | inhibition of growth at 32 µg/mL (Staphylococcus aureus [10]) [%] | hemolysis at 1 h, 25 µM [11] [%] | hemolysis at 1 h, 12.5 µM [14] [%] | MIC (Escherichia coli [15]) [µg/mL] | MIC (Acinetobacter baumannii [16]) [µg/mL] | MIC (Klebsiella pneumoniae [17]) [µg/mL] | MIC (Klebsiella pneumoniae [18]) [µg/mL] | further results
CC(C)(C)OC(=O)N1CCC[C@H]1C(=O)N1CCCN1C(=O)N1CCC[C@H]1C(=O)N1CCCN1C(=O)N1CCC[C@H]1C(=O)N1CCCN1C(=O)N1CCC[C@H]1C(=O)N1CCCN1C(=O)N1CCC[C@H]1C(=O)N1CCCN1C(=O)N1CCC[C@H]1C(=O)N1CCCN1C(=O)N1CCC[C@H]1C(=O)N1CCCN1C(=O)N1CCC[C@H]1C(=O)N1CCCN1C(=O)OCc1ccccc1 | -8.18 | 5.27 | 2.92 | -0.42 | -3.43 | -0.04 | 0.02 | 0.15 | 5.27 | -0.04 | -0.11 | 17.8 | Dose-dependent effect | 20.7 | -0.23 | -0.17 | – | – | – | – | Activity [12]: inactive; pKd (Lipid bilayer [13]): 3.36; Rmax (Lipid bilayer [13]): 632
CN[C@H](CC(C)C)C(=O)N[C@H]1C(=O)N[C@@H](CC(N)=O)C(=O)N[C@H]2C(=O)N[C@H]3C(=O)N[C@H](C(=O)N[C@H](C(=O)O)c4cc(O)cc(O)c4-c4cc3ccc4O)[C@H](O)c3ccc(c(Cl)c3)Oc3cc2cc(c3O[C@@H]2O[C@H](CO)[C@@H](O)[C@H](O)[C@H]2O[C@H]2C[C@](C)(N)[C@H](O)[C@H](C)O2)Oc2ccc(cc2Cl)[C@H]1O [VANCOMYCIN] | – | – | – | – | – | – | – | – | – | – | – | – | – | – | – | – | > 32 | > 32 | > 32 | > 32 | MIC (Escherichia coli [19]): > 32 µg/mL; MIC (Acinetobacter baumannii [20]): > 32 µg/mL
CC(C)C[C@@H](NC(=O)[C@H](C)NC(=O)CNC(=O)[C@@H](NC=O)C(C)C)C(=O)N[C@@H](C)C(=O)N[C@@H](C(=O)N[C@H](C(=O)N[C@@H](C(=O)N[C@@H](Cc1c[nH]c2ccccc12)C(=O)N[C@H](CC(C)C)C(=O)N[C@@H](Cc1c[nH]c2ccccc12)C(=O)N[C@H](CC(C)C)C(=O)N[C@@H](Cc1c[nH]c2ccccc12)C(=O)N[C@H](CC(C)C)C(=O)N[C@@H](Cc1c[nH]c2ccccc12)C(=O)NCCO)C(C)C)C(C)C)C(C)C (HELM PEPTIDE1{[O=C[*:2]].V.G.A.[dL].A.[dV].V.[dV].W.[dL].W.[dL].W.[dL].W.[OCCN[*:1]]}$$$$V2.0) | -6.36 | 11.1 | 8.67 | 48.5 | -0.81 | 5.43 | 84.7 | 59.4 | 11.2 | 74.8 | 87.2 | 6.51 | Dose-dependent effect | 24.9 | 52.8 | 66.1 | > 50 | > 50 | > 50 | > 50 | MIC (Staphylococcus aureus [21]): > 50 µg/mL; Activity (Lipid bilayer [22]): 100%; MIC (Escherichia coli [19]): > 50 µg/mL; HC50 [23]: 5 µM; MIC (Acinetobacter baumannii [20]): > 50 µg/mL; MIC (Staphylococcus aureus [24]): 25 to 50 µg/mL (≈ 13.3 to 26.6 µM)
